Measured values: paper PMC6736640 (ACS chemical neuroscience, 2018)
pKd: −log10 of the molar value.

Target: Asyn fibrils (Homo sapiens, UniProt P37840)
Assay: Radioligand competition binding on Asyn fibrils with [3H]1
Procedure, shortened: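 Recombinant human Asyn fibrils at 150 nM incubated with 2 nM [3H]1 and test compound (1–1000 nM) in 30 mM Tris-HCl pH 7.4 with 0.1% BSA for 2 h at 37 °C. Bound ligand separated by vacuum filtration through 1.0 μm glass fiber filters, washed three times with cold buffer, and counted by scintillation after overnight incubation. Triplicates. EC50 from sigmoidal fit; Ki = EC50/(1+[radioligand]/Kd).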

- pKd: 7.33
SMILES: COc1ccc(/C=C/c2cc(-c3nccs3)on2)cc1 [compound 1, (E)-3-(4-methoxystyryl)-5-(thiazol-2-yl)isoxazole]
